Screening results: PubChem BioAssay, several laboratories
Hits are enriched below; roughly 2.6% of the tested compounds scored in any of these assays.
LMPTP inh = LMPTP phosphatase inhibitors, primary screen, biochemical, fluorescence intensity, uHTS; recombinant LMPTP-A, OMFP fluorogenic substrate; inhibition, % at 20 µM; 360,000 tested, 0.22% active;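 active means compounds that cut the enzyme signal by at least half of the control window in the single-dose screen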;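 further: plate controls were DMSO wells with enzyme plus substrate for no effect and substrate without enzyme for full effect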
Target sequence (P24666 whole entry, looked up): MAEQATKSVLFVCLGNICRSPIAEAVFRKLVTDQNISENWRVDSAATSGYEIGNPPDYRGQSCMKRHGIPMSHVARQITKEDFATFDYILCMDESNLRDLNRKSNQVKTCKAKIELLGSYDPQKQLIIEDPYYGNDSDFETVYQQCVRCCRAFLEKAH
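Test system: LMPTP-A phosphatase enzyme; input: 0.625 nM LMPTP-A final; reagent: OMFP substrate, 400 µM final; compound dosing: 20 µM single dose, 3% DMSO; incubation: 50 min dark incubation at room temperature; measured by: endpoint fluorescence intensity from OMFP dephosphorylation; measure: % inhibition relative to no-enzyme and uninhibited control wells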
Scp1 inh = Scp-1 phosphatase inhibitors, primary screen, biochemical, colorimetric, uHTS. inhibition, % at 20 µM. Recombinant Scp1, phosphopeptide, malachite green phosphate absorbance. Carboxy-terminal domain RNA polymerase II polypeptide A small phosphatase 1 (Homo …. AID 493091, 2011. 340,000 tested, 0.88% active;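 active means inhibition above about 50% at 20 µM, limit read from the data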;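 further: plate controls were DMSO wells with enzyme for no effect and wells lacking enzyme for full effect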
Target sequence (Q9GZU7 76-261 limits assumed): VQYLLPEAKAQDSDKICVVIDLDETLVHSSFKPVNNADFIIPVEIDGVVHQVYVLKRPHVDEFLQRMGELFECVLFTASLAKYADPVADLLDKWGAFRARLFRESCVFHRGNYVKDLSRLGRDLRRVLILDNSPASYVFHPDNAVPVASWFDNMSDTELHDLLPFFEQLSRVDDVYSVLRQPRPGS
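Assay system: SCP-1 catalytic fragment, aa 76-261 | Buffer or medium: Tris acetate buffer pH 5.5 with MgCl2 and Tween-20 | Compound: One concentration, 20 µM, with 1.0% DMSO | Also added: Phospho 17-mer peptide substrate | Signal: Absorbance at 630 nm | Incubation: 45 min enzyme reaction at room temperature | Measure: % inhibition of SCP-1 phosphate liberation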
STEP inh = STEP phosphatase inhibitors, primary screen, biochemical, fluorescence intensity, uHTS. Tyrosine-protein phosphatase non-receptor type 5 (Homo sapiens), P54829. recombinant STEP, OMFP fluorogenic substrate. inhibition, % at 20 µM. 360,000 tested, 0.25% active. AID 588621, 2011;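 active means inhibition at 20 µM, scaled per plate between control wells, above about 37%, limit read from the data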;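 further: 0% = DMSO with enzyme and substrate and 100% = substrate only without enzyme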
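material = STEP tyrosine phosphatase | reagent = fluorogenic phosphatase substrate OMFP at 25 µM final | doses = single compound dose of 20 µM, 1% DMSO final | schedule = 20 min reaction, room temperature, in the dark | measured by = fluorescence, 480/540 nm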
NadD inh = inhibitors of S. aureus NadD, primary screen, biochemical, colorimetric, uHTS | Nicotinate-nucleotide adenylyltransferase NadD (Staphylococcus aureus N315) | AID 602399, 2012 | purified NadD enzyme, colorimetric absorbance read-out | inhibition, % at 20 µM | 360,000 tested, 0.78% active; in the data active means inhibition above about 26%
rCAG RNA binder = binders of r(CAG) RNA repeats, primary screen, biochemical, fluorescence | 370,000 tested, 1.3% active | inhibition, % at 3 µM | r(CAG) RNA repeat, TO-PRO-1 dye displacement fluorescence;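 active means inhibition above the plate cutoff, the mean of all test compounds on that plate plus 3 SD, cut at about 35% in these data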;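 further: 0% = DMSO alone and 100% = 100 µM mitoxantrone as full dye displacement; higher means more dye released from RNA so lower well fluorescence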
* hit, by the source's call; ! = not confirmed by another sample.

For CN1CCN(C(=O)c2ccc(S(=O)(=O)c3ccc(Br)cc3)cc2)CC1 the results were LMPTP inh 1.1, Scp1 inh -11.9, STEP inh 0.1, NadD inh -2.6 and rCAG RNA binder -8.0.
COc1cc(N)ccc1Nc1c2ccccc2nc2ccccc12 was read as LMPTP inh 87.3*, STEP inh 5.5 and NadD inh 35.3*.
For O=S(=O)(O)c1cccc2c(N=Nc3ccc(O)c4ncccc34)cccc12 the results were LMPTP inh 51.3*, Scp1 inh 94.9*, STEP inh 50.9* and NadD inh -3.3.
Screening CCOc1ccc(C(C)=O)cc1N1C(=O)C2C3C=CC(O3)C2C1=O (stereo not drawn) returned LMPTP inh 0.2, Scp1 inh -6.5, STEP inh -0.1 and NadD inh -4.6.
Screening Cc1csc(NC(=O)c2ccc(Br)s2)n1 returned LMPTP inh 0.2, Scp1 inh 77.0*, STEP inh -1.3, NadD inh -0.5 and rCAG RNA binder 1.8.
Screening CCCCNC(=O)C[C@H]1C[C@@]2(C(=O)OC)C(=C[C@H](C(C)(C)C)O[C@@H]2C)N(Cc2ccco2)C1=O returned rCAG RNA binder 2.3.
For Cc1ccc(C)c(N(CC(=O)N/N=C/c2ccc(-c3ccc([N+](=O)[O-])cc3)o2)S(=O)(=O)c2ccccc2)c1 the results were LMPTP inh 2.7, Scp1 inh -4.0, STEP inh 3.8, NadD inh 32.3* and rCAG RNA binder 18.8.
COc1ccc2c(c1)c(CC(=O)Nc1ccc(C(C)=O)cc1)c(C)n2C(=O)c1ccc(Cl)cc1 was read as LMPTP inh 3.6, Scp1 inh -12.8, STEP inh 1.0, NadD inh 18.5 and rCAG RNA binder 18.9.
`O=C1COc2ccc(C(=O)COC(=O)/C=C/c3ccc(Br)o3)cc2N1` gave LMPTP inh 71.1*, Scp1 inh 81.2*, STEP inh 29.9, NadD inh 25.0 and rCAG RNA binder 23.3.
Screening CCC1CCCCN1S(=O)(=O)c1ccc(C(=O)Nc2nnc(-c3cccs3)o2)cc1 (stereo not drawn) returned LMPTP inh 1.1, Scp1 inh 3.2, STEP inh 0.1 and NadD inh 41.7*.
`CCOc1cccc(/C=N/NC(=O)C2CCCC2)c1O` gave LMPTP inh -0.2, Scp1 inh -6.9, STEP inh 4.4, NadD inh -1.3 and rCAG RNA binder -4.5.
`CCC1(C)Cc2c(sc(NC(=S)NC(=O)c3ccccc3)c2C#N)CO1` (stereo not drawn) gave LMPTP inh 51.9*, Scp1 inh -3.1, STEP inh 0.9, NadD inh 12.2 and rCAG RNA binder 3.3.
CCOC(=O)c1ccc(N2CSC3=C(C#N)C(c4ccc(OC)cc4OC)CC(=O)N3C2)cc1 (stereo not drawn) was read as LMPTP inh 11.1, Scp1 inh -11.2, STEP inh 0.8, NadD inh 2.9 and rCAG RNA binder 21.3.
For COc1ccc(S(=O)(=O)Nc2ccccc2C(=O)NCc2ccco2)cc1Br the results were LMPTP inh 1.7, Scp1 inh -10.7, STEP inh 0.4, NadD inh 15.0 and rCAG RNA binder 43.3*.
Screening N#Cc1c(N2CCCC2)nc(N)c2c(N)nc(N3CCCC3)cc12 returned LMPTP inh 41.4, Scp1 inh 8.2, STEP inh 60.4*, NadD inh 10.9 and rCAG RNA binder 31.9.
Cc1ccc(C2=NOC(=O)/C2=C\C=C\c2ccccc2)cc1 was read as LMPTP inh 1.9, Scp1 inh -9.7, STEP inh -2.3, NadD inh 25.9* and rCAG RNA binder 31.4.
For O=S(=O)(NCC(Nc1ccccc1)c1ccccc1)c1ccc(Cl)cc1 (stereo not drawn) the results were LMPTP inh 2.5, Scp1 inh -1.7, STEP inh 1.5, NadD inh 1.8 and rCAG RNA binder 3.8.
`Cc1cc(=O)oc2cc(OCC(=O)N/N=C/c3cc([N+](=O)[O-])ccc3O)ccc12` gave LMPTP inh 71.4*, Scp1 inh 30.1, STEP inh 93.9*, NadD inh 0.1 and rCAG RNA binder 6.1.
For COC(=O)[C@]12C[C@H](CC(=O)NCC34CC5CC(CC(C5)C3)C4)C(=O)N(Cc3ccco3)C1=C[C@H](C(C)C)O[C@@H]2C1CC1 the results were rCAG RNA binder 7.5.
For O=C(CC1CCCC1)N1CC[C@H]2[C@H](CCCN2Cc2ccccc2)C1 the results were rCAG RNA binder -0.1.
Screening COc1ccc(C(=O)/C(C#N)=N/Nc2ccc([N+](=O)[O-])cc2)cc1 returned LMPTP inh 73.4*, Scp1 inh 65.6*, STEP inh 95.8*, NadD inh -3.2 and rCAG RNA binder 6.2.
Screening Cc1cc(=O)oc2c1c(C)nn2-c1nn[nH]n1 returned LMPTP inh -3.1, Scp1 inh 68.1*, STEP inh -1.4, NadD inh 7.2 and rCAG RNA binder -7.4.
Screening O=C(COc1ccccc1)Nc1sc2c(c1C(=O)NCc1cccnc1)CCCC2 returned LMPTP inh 51.3*, Scp1 inh 6.7, STEP inh 4.5, NadD inh 3.1 and rCAG RNA binder 3.7.
Screening Cc1cc(C)c(S(=O)(=O)/N=C2\C=CC(=O)C(Cl)=C2)c(C)c1 returned LMPTP inh 2.9, Scp1 inh 10.8, STEP inh 0.1 and NadD inh 47.4*.
CCN1CCc2c(sc(NC(=S)NC(=O)c3ccccc3)c2C#N)C1 was read as LMPTP inh 57.8*, Scp1 inh 8.7, STEP inh -2.9, NadD inh 2.9 and rCAG RNA binder 4.5.
CCn1c2ccccc2c2cc(NC(=O)CSc3nnc(C4CC4)n3Cc3ccco3)ccc21 was read as LMPTP inh 3.2, Scp1 inh 3.2, STEP inh 2.1, NadD inh 31.7* and rCAG RNA binder 12.2.
Screening Nc1ccccc1-c1nc2ccccc2s1 returned LMPTP inh 3.7, Scp1 inh -4.0, STEP inh 14.6, NadD inh -4.2 and rCAG RNA binder 7.8.
CCc1ccccc1NC(=O)CCS(=O)(=O)c1ccc(Br)cc1 was read as LMPTP inh 0.8, Scp1 inh 49.7, STEP inh 10.4, NadD inh -6.7 and rCAG RNA binder -4.8.
Screening Cc1ccc2cc(C(c3nnnn3C3CCCC3)N(Cc3ccco3)Cc3cccs3)c(=O)[nH]c2c1 (stereo not drawn) returned LMPTP inh 0.1, Scp1 inh -4.0, STEP inh 3.4, NadD inh 39.4* and rCAG RNA binder 15.9.
Screening Cc1cc(N2CCN(C(C(=O)NC3CCCC3)c3ccc(-c4ccccc4)cc3)CC2)c2ccccc2n1 (stereo not drawn) returned LMPTP inh 94.0* and rCAG RNA binder 9.6.
